According to BindingDB's records for doi:10.1016/j.ejmech.2019.111611 (The University of Queensland, 2019):

These molecules were tested against T1, Fe(3+)-Zn(2+) purple acid phosphatase (Phaseolus vulgaris, UniProt P80366) (assay: Competitive inhibition of red kidney bean PAP using varying levels of pNPP as substrate measured at pH 6.2 by UV-vis spectrophotometric analysis).
T1 sequence (P80366 whole entry): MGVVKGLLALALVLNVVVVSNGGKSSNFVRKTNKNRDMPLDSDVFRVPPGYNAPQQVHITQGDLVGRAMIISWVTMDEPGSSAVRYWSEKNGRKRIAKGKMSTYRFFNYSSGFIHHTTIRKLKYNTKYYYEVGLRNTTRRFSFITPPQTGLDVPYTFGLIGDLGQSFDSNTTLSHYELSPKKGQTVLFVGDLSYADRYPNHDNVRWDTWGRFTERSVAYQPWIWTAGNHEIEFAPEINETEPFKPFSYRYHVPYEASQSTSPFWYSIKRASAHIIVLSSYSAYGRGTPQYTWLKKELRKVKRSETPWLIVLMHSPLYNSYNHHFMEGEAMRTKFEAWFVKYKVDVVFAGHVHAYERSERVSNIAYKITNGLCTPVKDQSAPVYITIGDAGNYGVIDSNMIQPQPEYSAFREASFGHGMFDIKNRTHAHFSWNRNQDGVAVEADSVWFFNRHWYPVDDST
How it was run: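 Red kidney bean PAP (rkbPAP), purified, at 8.4 nM. p-NPP 1–15 mM in 0.1 M MES pH 6.2 with 25% DMSO, 25 °C. p-Nitrophenol formation followed at 405 nm (Δε 1834.4 mol−1 L cm−1). Inhibitor concentration varied; competitive constant Kic from non-linear regression using a general inhibition equation.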

Q: `CCCCCCCCCCCCOC(c1cccc2ccccc12)P(=O)(O)O` (stereo unspecified) was tested. Which Ki did it give?
A: 4500 nM

Q: How did the Ki turn out when `CCCCCCCCCCCCCCCCOC(c1cccc2ccccc12)P(=O)(O)O` (stereo unspecified) was run?
A: 400 nM

Q: With `CCCCCCCCCCCCCCCCCCOC(c1cccc2ccccc12)P(=O)(O)O` (stereo unspecified) as the molecule, how does the Ki read?
A: 500 nM

Q: With `CCCCCCCCCCCCCCCCCCCCCCOC(c1cccc2ccccc12)P(=O)(O)O` (stereo unspecified) as the molecule, how does the Ki read?
A: 14000 nM

Q: `CCCCCCCCCCCCCCOC(c1cccc2ccccc12)P(=O)(O)O` (stereo unspecified) was tested. Which Ki did it give?
A: 200 nM

Q: Which Ki does the source give for `CCCCCCCCCCCCCCCCCCCCOC(c1cccc2ccccc12)P(=O)(O)O` (stereo unspecified) here?
A: 800 nM
